Data taken from ChEMBL document CHEMBL1123170, “Drug design via pharmacophore identification. Dopaminergic activity of 3H-benz[e]indol-8-amines and their mode of interaction with the dopamine receptor” (1986).
Active and inactive are the calls of the source. The calls are words filed in the database; no cut-off is given here.

Tests used:
[1] = molecular target: Dopamine receptor (Rattus norvegicus) (UniProt P25115+P19020+P30729+P18901+P61169); assay: Dopamine receptor agonistic activity measured as Contralateral turning characteristic was measured in rat at 2.5 Sc mg/kg dose; assay type: functional, organism-based
Outline: (§1)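 Male Sprague-Dawley rats with unilateral 6-OHDA nigrostriatal lesions, groups of 4-5, reused at least 1 week apart. Dosed po or sc as stated, placed at once in a rotometer, and rotation recorded continuously until it stopped. Readout is total contralateral turns (mean ± SEM). Doses given as base.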

Rattus norvegicus [2] = assay: Compound was evaluated for its ability to induce locomotion in rats rendered akinetic by bilateral anterolateral hyphalamic injection of 6-OHDA at 10 mg/kg dose after sc administration; assay type: functional; conditions: route subcutaneous
Outline: (§2)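 Male Sprague-Dawley rats with 6-OHDA lesions of the anterolateral hypothalamus on both sides; tested 4 days after lesioning. Compound given sc, then rats placed in an open field. Ambulation recorded in 2-min periods across 2 h; one score = all four limbs placed in one square. Readout is the cumulative ambulation score (mean ± SEM).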

Mus musculus = assay: Compound was tested for its ability to antagonize the catalepsy produced in mice after sc administration; assay type: functional
Outline: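 Male Swiss albino mice (21-25 g), groups of 10-12. Reserpine 5 mg/kg ip given 17 h before sc test drug. Catalepsy checked before dosing and at 0.5, 1, 2, 3.5 and 5 h: mouse placed on a rubber stopper (5 cm diameter, 2.5 cm high) for 3 min; staying on counts as cataleptic. Quantal ED50 = dose reversing catalepsy in 50% of mice.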

Rattus norvegicus [3] = assay: Contralateral turning characteristic of dopamine agonist was measured in rat at 10 Sc mg/kg dose; assay type: functional; outline: as §1
Rattus norvegicus [4] = assay: Contralateral turning characteristic of dopamine agonist was measured in rat at 10 Po mg/kg dose; assay type: functional; outline: as §1
Rattus norvegicus [5] = assay: Compound was evaluated for its ability to induce locomotion in rats rendered akinetic by bilateral anterolateral hyphalamic injection of 6-OHDA at 2.5 mg/kg dose after sc administration; assay type: functional; conditions: route subcutaneous; outline: as §2
Rattus norvegicus [6] = assay: Ability to induce locomotion in rats rendered akinetic by bilateral anterolateral hyphalamic injection of 6-OHDA at 2.5 mg/kg dose after sc administration; assay type: functional; conditions: route subcutaneous; outline: as §2
Rattus norvegicus [7] = assay: Effect of pretreatment with alpha-MPT on the rotational behavior induced by the compound (5 mg/kg, sc) in rats with 6-OHDA induced lesions (indicates that it acted directly on DA receptors); assay type: functional
Rattus norvegicus [8] = assay: Compound was evaluated for its ability to induce locomotion in rats rendered akinetic by bilateral anterolateral hyphalamic injection of 6-OHDA at 10 Po mg/kg dose after sc administration; assay type: functional
Outline: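 Male Sprague-Dawley rats with bilateral 6-OHDA lesions of the anterolateral hypothalamus were tested 4 days after lesioning, dosed, and placed in an open field. Ambulation (all four limbs placed in one square = one score) was counted over six 2-min periods within 2 h. Result is the cumulative ambulation score, mean ± SEM. Doses refer to the base.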

Rattus norvegicus [9] = assay: Contralateral turning characteristic was measured in rat at 5 po mg/kg dose; assay type: functional
Outline: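 Male Sprague-Dawley rats with unilateral 6-OHDA lesions of the nigrostriatal pathway, in groups of 4-5, were reused at intervals of at least 1 week. After dosing, each rat was placed straight into a rotometer and recorded continuously until rotation ceased. Result is total contralateral turns, mean ± SEM. Doses refer to the base.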

Rattus norvegicus [10] = assay: Compound was evaluated for its ability to induce locomotion in rats rendered akinetic by bilateral anterolateral hyphalamic injection of 6-OHDA at 30 mg/kg dose after sc administration; I=Inactive; assay type: functional, organism-based; design: dose 30 mg/kg; outline: as §2

CCCN(CCC)C1CCc2ccc3c(ccn3C)c2C1 (stereo not given)
Activity [1]: < 300
Ambulation score (Rattus norvegicus [2]): <100
ED50 (Mus musculus): 5 mg/kg

CN(C)C1CCc2ccc3[nH]ccc3c2C1 (stereo not given)
Activity (Rattus norvegicus [3]): 4540
Activity (Rattus norvegicus [4]): 4947
Ambulation score (Rattus norvegicus [5]): 378
ED50 (Mus musculus): 5.8 mg/kg

CCCN(CCC)C1CCc2ccc3[nH]ccc3c2C1 (stereo not given)
Ambulation score (Rattus norvegicus [6]): 287
Activity (Rattus norvegicus [7]): 3460
ED50 (Mus musculus): 2.3 mg/kg

CC(C)C[C@H]1C(=O)N2CCC[C@H]2[C@]2(O)O[C@](NC(=O)[C@@H]3C=C4c5cccc6[nH]c(Br)c(c56)C[C@H]4N(C)C3)(C(C)C)C(=O)N12 [BROMOCRIPTINE]
Ambulation score (Rattus norvegicus [8]): 112
ED50 (Mus musculus): 2.3 mg/kg
Activity (Rattus norvegicus [9]): 1805

CN(C)C1CCc2ccc3c(ccn3C)c2C1 (stereo not given)
Ambulation score (Rattus norvegicus [10]): inactive
ED50 (Mus musculus): > 30 mg/kg
